Test results as given in ChEMBL document CHEMBL5032510, “Identification of Novel Fused Heteroaromatics-Based MALT1 Inhibitors by High-Throughput Screening to Treat B Cell Lymphoma” (J Med Chem, 2021).
pIC50: −log10 of the molar value. Calls of active or inactive are those of the source. The calls are words filed in the database; no cut-off is given here.

Legend:
[1] = biological target: T1, Mucosa-associated lymphoid tissue lymphoma translocation protein 1 (Homo sapiens, UniProt Q9UDY8); assay: Inhibition of full length recombinant wild type MALT1 (unknown origin) using Ac-LVSR-AMC as substrate by HTS assay
T1 sequence (Q9UDY8 whole entry): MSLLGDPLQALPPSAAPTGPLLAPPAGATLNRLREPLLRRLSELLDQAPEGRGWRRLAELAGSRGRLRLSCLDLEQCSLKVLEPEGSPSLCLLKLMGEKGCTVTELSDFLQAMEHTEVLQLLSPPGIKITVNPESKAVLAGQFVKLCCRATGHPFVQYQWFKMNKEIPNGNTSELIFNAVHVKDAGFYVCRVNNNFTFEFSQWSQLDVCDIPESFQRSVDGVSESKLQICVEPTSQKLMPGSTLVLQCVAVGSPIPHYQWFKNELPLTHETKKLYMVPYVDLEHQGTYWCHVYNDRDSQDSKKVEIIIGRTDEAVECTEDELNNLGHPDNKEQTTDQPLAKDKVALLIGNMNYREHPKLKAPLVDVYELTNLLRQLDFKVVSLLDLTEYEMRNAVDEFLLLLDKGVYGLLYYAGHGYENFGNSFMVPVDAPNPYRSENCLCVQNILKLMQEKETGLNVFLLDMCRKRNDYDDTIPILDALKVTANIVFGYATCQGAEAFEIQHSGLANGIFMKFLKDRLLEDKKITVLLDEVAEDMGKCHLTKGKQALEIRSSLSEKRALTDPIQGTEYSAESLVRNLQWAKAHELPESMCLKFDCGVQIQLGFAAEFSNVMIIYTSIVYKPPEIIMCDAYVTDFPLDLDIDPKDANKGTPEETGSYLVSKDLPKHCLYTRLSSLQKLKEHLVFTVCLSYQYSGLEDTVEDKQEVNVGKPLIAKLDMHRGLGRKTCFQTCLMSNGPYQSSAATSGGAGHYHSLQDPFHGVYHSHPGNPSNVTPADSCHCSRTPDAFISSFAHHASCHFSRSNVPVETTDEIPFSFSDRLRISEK

[2] = biological target: T1, Mucosa-associated lymphoid tissue lymphoma translocation protein 1; assay: Inhibition of MALT1 (340 to 789 residues) (unknown origin) using Ac-LRSR-AMC as substrate by fluorescence based analysis
Summary of the method: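 N-terminal His-tagged LZ-MALT1 expressed in E. coli, purified by Ni-NTA then gel filtration. Fluorescence read at 360/465 nm. IC₅₀ came from concentration–response curves; mean of three independent experiments.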

[3] = biological target: T1, Mucosa-associated lymphoid tissue lymphoma translocation protein 1; assay: Inhibition of MALT1 (329-824 residues) (unknown origin) using PT14 as substrate incubated for 60 mins by fluorescence based assay
[4] = biological target: T1, Mucosa-associated lymphoid tissue lymphoma translocation protein 1; assay: Inhibition of N-terminal his-tagged GCN4 leucine zipper fused human MALT1 […] expressed in Escherichia coli using Ac-LVSR-AMC as substrate by HTS assay
[5] = Antiproliferative activity against human HBL1 cells assessed as inhibition of cell growth incubated for 72 hrs by Celltiter-Glo luminescent assay; format: functional
Summary of the method: (§1)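 Exponentially growing cells were seeded at 1 × 10⁴ per 100 μL. HBL-1 and TMD8 were kept in RPMI with 10% FBS, 2 mM glutamine and 10 mM HEPES; OCI-LY1 in Iscove's medium with 20% FBS; all at 37 °C and 5% CO2. Cells were exposed to DMSO or 2-fold serial dilutions from 100 μM for 72 h, in triplicate on one plate. CellTiter-Glo luminescence was read after 1 h. Growth inhibition was calculated against control, accounting for initial cell number, and GI50 was fitted.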

TMD8 = assay: Antiproliferative activity against human TMD8 cells assessed as inhibition of cell growth incubated for 72 hrs by Celltiter-Glo luminescent assay; format: functional; summary of the method: as §1
OCI-Ly1 = assay: Antiproliferative activity against human OCI-Ly1 cells assessed as inhibition of cell growth incubated for 72 hrs by Celltiter-Glo luminescent assay; format: functional; summary of the method: as §1

pIC50 [1]	pIC50 [2]	pIC50 [3]	pIC50 [4]	GI50 (OCI-Ly1) [µM]	SMILES	GI50 [5] [µM]	GI50 (TMD8) [µM]	Activity (OCI-Ly1)
5.23	–	–	–	–	COCCOc1nc(-c2ccc(Cl)c(Cl)c2)n(-c2ccc(NC(=O)CCl)cc2)n1	–	–	–
–	8.00	–	–	–	CC(C)[C@H](NC(=O)c1ccc(Br)cc1)C(=O)N1CCC[C@H]1C(=O)N[C@@H](CCCNC(=N)N)C(=O)CF	–	–	–
–	–	8.30	–	–	CO[C@@H](C)c1c(NC(=O)Nc2cnc(C(=O)N3CCCC3)c(Cl)c2)cnc2cc(Cl)nn12	–	–	–
–	–	–	5.28	–	O=C(NCc1ccccc1Cl)c1sc(=S)n2c1[nH]c(=O)c1cc(Cl)ccc12	25	33	inactive
–	–	–	5.26	12.4	O=C(Nc1cccc(F)c1)c1sc(=S)n2c1[nH]c(=O)c1ccc(Cl)cc12	16.8	16.8	–
–	–	–	4.73	31.3	CCc1ccccc1NC(=O)c1sc(=S)n2c1[nH]c(=O)c1cc(C)ccc12	31.3	31.3	–
–	–	–	5.22	–	COc1ccccc1CNC(=O)c1sc(=S)n2c1[nH]c(=O)c1cc(Cl)ccc12	40	40	inactive
–	–	–	5.34	12.7	COc1ccc(OC)c(NC(=O)c2sc(=S)n(-c3cccc(Br)c3)c2NC(=O)CCl)c1	1.8	1.2	–
–	–	–	5.17	21	O=C(Nc1ccc([N+](=O)[O-])cc1)c1sc(=S)n2c1[nH]c(=O)c1ccccc12	14.3	4	–
–	–	–	5.48	20.2	O=C(Nc1cc(Cl)cc(Cl)c1)c1sc(=S)n2c1[nH]c(=O)c1cc(Br)ccc12	18.4	3.9	–
–	–	–	5.47	23	Cc1ccc2c(c1)c(=O)[nH]c1c(C(=O)Nc3cc(Cl)ccc3C)sc(=S)n12	14	8	–
–	–	–	5.39	–	O=C(NCc1cccs1)c1sc(=S)n2c1[nH]c(=O)c1cc(Br)ccc12	13	22	inactive
–	–	–	4.85	14.2	COc1cc2c(=O)[nH]c3c(C(=O)Nc4cc(Cl)cc(Cl)c4)sc(=S)n3c2cc1OC	2.2	6.3	–
–	–	–	4.91	21.6	COC(=O)c1ccc2c(=O)[nH]c3c(C(=O)Nc4ccc(F)cc4F)sc(=S)n3c2c1	14.2	28.2	–
